The nature of data set [1]: Drug metabolism in mouse liver microsomes assessed as UGT-mediated metabolism by measuring compound remaining at 5 uM incubated for 30 mins in presence of UDPGA by UPLC-MS analysis. It is filed as ADME. The settings on record: read-out: Stability. An outline of the steps:
(§1)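 Compound incubated with male mouse, rat, dog or pooled human S9 fractions, with NADPH (phase I) or […], sampled at 0, 15, 30 and 60 min. Read-out is percent parent remaining. Two independent experiments of two biological replicates; diclofenac and fluconazole used as assay controls.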
Background: Microsomes from liver hold many membrane-bound enzymes, among them those of drug oxidation.

Data set [2] can be described thus: Drug metabolism in mouse liver microsomes assessed as CYP450-mediated metabolism by measuring parent compound remaining at 5 uM incubated for 30 mins in presence of NADPH by UPLC-MS analysis. It is filed as ADME. The settings on record: read-out: Stability. An outline of the steps:
as §1

For data set [3], the system named is Trypanosoma cruzi. The experiment in a line: Antitrypanosomal activity against Trypanosoma cruzi Tulahuen CL2 amastigotes infected in human MRC5 SV2 cells incubated for 7 days by chlorophenol red beta-D-galactopyranoside substrate based spectrophotometric assay. It is filed as functional, organism-based. To be noted: Tulahuen CL2, MRC-5 SV2, 168 h. An outline of the steps: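 Intracellular amastigotes of β-galactosidase-expressing Tulahuen strain grown in MRC-5 fibroblast host cells. EC50 in μM given as mean and SEM of two or three independent experiments; some values come from a single determination.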

The nature of data set [4]: Drug metabolism in dog liver microsomes assessed as UGT-mediated metabolism by measuring compound remaining at 5 uM incubated for 60 mins in presence of UDPGA by UPLC-MS analysis. It is filed as ADME, Canis lupus familiaris. To be noted: read-out: Stability. An outline of the steps: as §1
Data set [5] is described as follows: Drug metabolism in dog liver microsomes assessed as UGT-mediated metabolism by measuring compound remaining at 5 uM incubated for 30 mins in presence of UDPGA by UPLC-MS analysis. The settings on record: read-out: Stability. It is filed as ADME, Canis lupus familiaris. An outline of the steps: as §1
The test system of data set [6] is Trypanosoma cruzi. Briefly: Antitrypanosomal activity against Trypanosoma cruzi Y amastigotes infected in Swiss mouse primary cardiac cells incubated for 168 hrs with media replenishment for every 48 hrs followed by compound washout and measured after 168 hrs by light microscopic method. It is filed as functional, organism-based. An outline of the steps:
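Cardiac cells plated 24 h, then infected 24 h at 37 °C with Y-strain bloodstream trypomastigotes (parasite:host 10:1) and washed. Serial dilutions (up to 5 µM) for 168 h at 37 °C, drug medium renewed every 48 h. PBS rinse, 168 h drug-free. Giemsa-stained; infected cells and parasites per cell scored in 200 cells. EC50 from infection-index inhibition; two experiments, duplicate.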

A short description of data set [7]: Drug metabolism in dog liver microsomes assessed as CYP450-mediated metabolism by measuring parent compound remaining at 5 uM incubated for 15 mins in presence of NADPH by UPLC-MS analysis. It is filed as ADME, Canis lupus familiaris. The settings on record: read-out: Stability. An outline of the steps:
as §1

The target of data set [8] is UDP-glucuronosyltransferases (UGTs) (Homo sapiens, UniProt O60656+O75310+O75795+P06133+P0DTE4+P0DTE5+P16662+P19224+P22309+P22310+P35503+P35504+P36537+P54855+Q6UWM9+Q9BY64+Q9HAW7+Q9HAW8+Q9HAW9). The experiment in a line: Drug metabolism in human liver S9 fraction assessed as UGT-mediated metabolism by measuring compound remaining at 5 uM incubated for 15 mins in presence of UDPGA by UPLC-MS analysis. The settings on record: read-out: Stability. It is filed as ADME, subcellular. An outline of the steps: as §1

Data set [9] is described as follows: Drug metabolism in mouse liver microsomes assessed as CYP450-mediated metabolism by measuring parent compound remaining at 5 uM incubated for 60 mins in presence of NADPH by UPLC-MS analysis. It is filed as ADME. The settings on record: read-out: Stability.
The test system of data set [10] is Trypanosoma cruzi. The experiment in a line: In vivo antitrypanosomal activity against Trypanosoma cruzi Y trypomastigotes infected in Swiss mouse assessed as mouse survival at 25 mg/kg, po administered twice daily for 5 days with 2 days interval for 3 cycles and measured […]. It is filed as functional, organism-based. An outline of the steps:
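Male Swiss Webster mice infected i.p. with 10⁴ Y-strain bloodstream trypomastigotes; six per group. Oral gavage from 5 dpi for 15 days (three 5-day rounds, 2 days off): test compound 25 mg/kg b.i.d., benznidazole 100 mg/kg s.i.d. Parasites counted in 5 μL tail blood to 30 dpi; mortality followed to 53 dpi.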

In another data set the target is Cytochrome P450 (Homo sapiens, UniProt P04798+P05177+P05181+P08684+P10632+P10635+P11509+P11712+P13584+P20813+P20815+P20853+P24462+P24903+P33260+P33261+P51589+P78329+P98187+Q02928+Q08477+Q16678+Q16696+Q5TCH4+Q6VVX0+Q7Z449+Q8TAV3+Q96SQ9+Q9HB55). The experiment in a line: Drug metabolism in human liver S9 fraction assessed as CYP450-mediated metabolism by measuring parent compound remaining at 5 uM incubated for 30 mins in presence of NADPH by UPLC-MS analysis. It is filed as ADME, subcellular. The settings on record: read-out: Stability. An outline of the steps:
as §1

The nature of data set [11]: Selectivity index, ratio for EC50 for human MRC5 SV2 cells to EC50 for Trypanosoma cruzi Tulahuen CL2 amastigotes infected in human MRC5 SV2 cells. The settings on record: read-out: Ratio EC50. It is filed as toxicity, cell-based.
The subject of data set [12] is Trypanosoma cruzi. The experiment in a line: Antitrypanosomal activity against Trypanosoma cruzi Y amastigotes infected in Swiss mouse primary cardiac cells replenished for every 48 hrs for 168 hrs by geimsa staining based assay. It is filed as functional, organism-based. An outline of the steps:
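Primary mouse cardiac cells infected 24 h at 37 °C with Y-strain bloodstream trypomastigotes (parasite:host 10:1), washed, then exposed 168 h at 37 °C to serial dilutions, medium with compound renewed every 48 h. Giemsa stained; infected cells and parasites per infected cell scored in 200 host cells. EC50 from inhibition of infection index; two independent determinations.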

Data set [13] can be described thus: Drug metabolism in rat liver microsomes assessed as UGT-mediated metabolism by measuring compound remaining at 5 uM incubated for 30 mins in presence of UDPGA by UPLC-MS analysis. It is filed as ADME. The settings on record: read-out: Stability. An outline of the steps: as §1
A short description of data set [14]: Cytotoxicity against human MRC5 SV2 cells assessed as reduction in cell viability incubated for 3 days by resazurin dye based assay. To be noted: MRC-5 SV2, 72 h.
The next data set deals with L929. The experiment in a line: Cytotoxicity against mouse L929 cells assessed as reduction in cell viability. It is filed as cell-based.
The nature of data set [15]: Cytotoxicity against Swiss mouse primary cardiac cells assessed as reduction in cell viability incubated for 24 hrs by PrestoBlue dye based colorimetry.
Data set [16] relates to Trypanosoma cruzi. The experiment in a line: In vivo antitrypanosomal activity against Trypanosoma cruzi Y trypomastigotes infected in Swiss mouse assessed as reduction in parasitemia at 25 mg/kg, po administered twice daily via gavage for 5 days starting from 5 days post-infection in presence of cyclophosphamide by light microscopic method. It is filed as functional, organism-based. An outline of the steps:
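Infected mice were dosed orally at 25 mg/kg b.i.d. from 5 dpi, either for 5 days or for 15 days (3 × 5 days, 2 days apart). Mice with negative parasitemia up to 30 days post-treatment then received cyclophosphamide i.p. at 50 mg/kg/day. This was given in three cycles of 4 days, each followed by 3 drug-free days. Tail-vein blood parasitemia was then read by light microscopy.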

The nature of data set [17]: Drug metabolism in mouse liver microsomes assessed as UGT-mediated metabolism by measuring compound remaining at 5 uM measured immediately in presence of UDPGA by UPLC-MS analysis. It is filed as ADME. The settings on record: read-out: Stability. An outline of the steps: as §1
A short description of data set [18]: Drug metabolism in rat liver microsomes assessed as CYP450-mediated metabolism by measuring parent compound remaining at 5 uM incubated for 60 mins in presence of NADPH by UPLC-MS analysis. It is filed as ADME. The settings on record: read-out: Stability. An outline of the steps:
as §1

Data on 1 compound can be found in ChEMBL document CHEMBL4414577, “Discovery of Pyrrolo[2,3-b]pyridine (1,7-Dideazapurine) Nucleoside Analogues as Anti-Trypanosoma cruzi Agents” (J Med Chem, 2019).

One may read the EC50 as the concentration needed to bring the measured effect to its halfway point.

Molecules are shown by their SMILES. The source made the active and inactive calls. The calls are words filed in the database; no cut-off is given here. A value given as a limit tells only on which side of the number the result lay.

For `Nc1ccnc2c1c(I)cn2[C@@H]1O[C@H](CO)[C@@H](O)[C@H]1O`, the remaining at 0.5 h, 5 µM in data set [1] stood at 103%; in data set [2] it was 95%; in [5], 94%; at Cytochrome P450 it was 96%; in data set [13], 94%. The EC50 was 40 nM in the data set with Trypanosoma cruzi [3]; above 5000 nM in the data set on Trypanosoma cruzi [6]; 89 nM in the data set on Trypanosoma cruzi [12]; above 64000 nM in data set [14]; above 200000 nM in the data set with L929; above 400000 nM in data set [15]. For the same compound, the results for the remaining at 1 h, 5 µM in data set [4], in data set [9] and in data set [18] were 84%, 94% and 85%, respectively. Besides, the remaining at 0.25 h, 5 µM in data set [7] was 97%; in [8], 99%. Moreover, the result in the data set with Trypanosoma cruzi [10] and with Trypanosoma cruzi [16] was inactive. For the same compound, the selectivity ratio in data set [11] was above 1600. The remaining at 0 min, 5 µM in data set [17] turned out to be 100%.
